# T cruzi growth-1 – T. cruzi intracellular proliferation inhibitors, primary screen, cell-based, beta-gal Tulahuen parasites, NIH3T3 host, luminescence; T. cruzi beta-gal in NIH3T3, GalScreen luminescence, 90 h; AID 624255, 2012; hit rate 5.9% among 77,000; inhibition, % at 8.34 µM;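 active = mean inhibition above about 93%, with at least 55% of replicates each passing it, limit read from the data, passing the limit was not always enough; inconclusive = only one of those two conditions holds; inactive = neither condition holds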
# Pf Dd2 growth – P. falciparum Dd2 growth inhibitors, primary screen, SYBR Green fluorescence, single dose replicates. activity change, % at 10 µM. 72 h; stronger effect = lower value. AID 1159554, 2015. hit rate 2.3% among 94,000; in the data active = activity change below about -80%; inconclusive = no clear call, values can overlap the other calls
# KDM4C inh – inhibitors of GASC-1 (KDM4C) histone demethylase, primary screen, biochemical, single concentration HTS; inhibition, % at 12.5 µM; AID 720574, 2013; hit rate 0.15% among 96,000; GST-KDM4C 2-372, H3K9me3 peptide, LANCE TR-FRET; Lysine-specific demethylase 4C (Homo sapiens), Q9H3R0;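 active = mean replicate inhibition above about 25%, with at least 55% of replicates also reaching it, limit read from the data, passing the limit was not always enough; inconclusive = only one of those two conditions met; inactive = neither condition met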
# Target sequence (Q9H3R0 2-372 limits assumed): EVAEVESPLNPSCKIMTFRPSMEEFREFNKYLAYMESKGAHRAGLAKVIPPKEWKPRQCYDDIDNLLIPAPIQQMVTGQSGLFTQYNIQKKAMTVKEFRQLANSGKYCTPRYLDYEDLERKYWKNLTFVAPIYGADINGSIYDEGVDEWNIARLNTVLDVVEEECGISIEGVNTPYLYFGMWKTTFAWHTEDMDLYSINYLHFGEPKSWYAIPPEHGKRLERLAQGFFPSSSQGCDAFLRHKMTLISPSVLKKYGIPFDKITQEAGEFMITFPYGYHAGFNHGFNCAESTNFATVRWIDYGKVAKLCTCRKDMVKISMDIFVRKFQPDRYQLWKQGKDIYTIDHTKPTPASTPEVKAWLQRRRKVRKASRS
#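 System – N-terminal GST-fused human GASC-1 (KDM4C) fragment, residues 2-372 · Input – enzyme final amount 10 nM · Technique – LANCE TR-FRET, Eu antibody, ULight-streptavidin, EDTA, ex 340 nm, em 618/671 nm · Medium – HEPES buffer, pH 7.5, plus ascorbate · Incubation – enzyme reaction 30 min, then detection 60 min, both room temperature · Reagent – H3K9me3 peptide with Fe(II)/2OG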
# IDH1 mut inh – inhibitors of IDH1 R132H reductase, primary screen, biochemical, plate reader, single point; diaphorase/resazurin fluorescence, 60 min; inhibition, % at 10 µM; hit rate 0.18% among 70,000; in the data active = inhibition above about 34%; inconclusive = no clear call, values can overlap the other calls; inactive = below about 11%;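 note: 0% = DMSO and 100% = no enzyme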
# Target sequence (O75874 whole entry R132H): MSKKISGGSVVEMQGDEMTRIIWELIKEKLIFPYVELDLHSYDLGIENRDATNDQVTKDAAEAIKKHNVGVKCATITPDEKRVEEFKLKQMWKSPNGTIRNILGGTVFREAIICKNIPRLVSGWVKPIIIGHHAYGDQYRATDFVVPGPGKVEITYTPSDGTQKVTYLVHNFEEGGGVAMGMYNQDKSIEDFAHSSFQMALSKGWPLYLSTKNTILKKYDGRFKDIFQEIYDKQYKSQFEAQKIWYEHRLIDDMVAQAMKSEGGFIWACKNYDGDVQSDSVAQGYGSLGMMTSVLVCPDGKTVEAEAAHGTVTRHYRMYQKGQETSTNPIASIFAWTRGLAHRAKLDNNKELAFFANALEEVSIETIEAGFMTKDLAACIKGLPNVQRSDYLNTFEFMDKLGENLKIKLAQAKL
# T cruzi growth-2 – T. cruzi intracellular proliferation inhibitors, confirmation, cell-based, NIH3T3 host, beta-gal parasite, luminescence, cherry-pick | shares compounds with T cruzi growth-1 | T. cruzi beta-gal in NIH3T3, GalScreen luminescence, 90 h | inhibition, % at 8.35 µM | hit rate 72% among 5,600;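 active = mean replicate inhibition above about 95% and at least 55% of replicates individually reaching it, limit read from the data; inconclusive = only one of the two criteria is met; inactive = neither criterion is met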
# T cruzi growth-3 – inhibitors of intracellular T. cruzi replication, confirmation, NIH3T3 host cells, beta-gal parasites, cherry-pick, set 2 | shares compounds with T cruzi growth-1 | T. cruzi beta-gal in NIH3T3, GalScreen luminescence, 90 h | hit rate 21% among 5,600 | inhibition, % at 2.09 µM;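 active = mean inhibition above about 95%, with at least 55% of replicates also reaching it, limit read from the data; inconclusive = meets just one of the two conditions; inactive = meets neither condition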;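 note: plate controls were neutral control median for no effect and positive control median for full effect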
# NIH3T3 tox – cytotoxicity in mouse NIH/3T3 fibroblasts, confirmation, cytotoxicity control for T. cruzi proliferation inhibitor project, cell-based, cherry-pick, single point; shares compounds with T cruzi growth-1; NIH/3T3 viability, CellTiter-Glo ATP luminescence, 90 h; cytotoxicity (signal decrease), % at 8.35 µM; hit rate 14% among 5,600; AID 651742, 2012;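 active = mean signal decrease across replicates above about 35% based on untreated-well scatter, with enough replicates individually passing, limit read from the data; inconclusive = no rule stated though some were filed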;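 note: 0% = median of neutral control wells and 100% = median of positive control wells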
# 3T3 cytotox 2 – NIH/3T3 fibroblast cytotoxicity, confirmation, cytotoxicity control, cell-based, cherry-pick, single point, set 2; shares compounds with T cruzi growth-1; NIH/3T3 viability, CellTiter-Glo ATP luminescence, 90 h; inhibition, % at 24.9 µM; hit rate 56% among 5,600; AID 651744, 2012;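 active = mean loss of cell viability signal at or above a set limit, and enough replicates individually reaching it; inconclusive = meets only the mean limit or only the replicate share; inactive = meets neither condition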;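 note: 0% = median of neutral control wells and 100% = median of positive control wells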
# Starred values were filed as active, the others as inactive; ? = inconclusive; / = no result shown; ! = not confirmed by another sample. Shown are actives, neighbours in structure and some others; about 5.8% of the full set was active somewhere.
SMILES,T cruzi growth-1,Pf Dd2 growth,KDM4C inh,IDH1 mut inh,T cruzi growth-2,T cruzi growth-3,NIH3T3 tox,3T3 cytotox 2
CN1CCCCN2[C@H](CO)[C@H](c3ccc(-c4cccnc4)cc3)[C@@H]2C1,?,-64.2,-0.2,/,75.7,32.5,2.0,-12.6
C[C@@H]1CCCCO[C@@H](CN(C)C(=O)Cc2ccccc2)[C@@H](C)CN([C@H](C)CO)C(=O)c2cc(NS(=O)(=O)c3ccc(Cl)cc3)ccc2O1,-2.5,-3.4,-0.1,/,/,/,/,/
C[C@H](CO)N1C[C@H](C)[C@H](CN(C)S(=O)(=O)c2ccc(Cl)cc2)Oc2c(NC(=O)CCCCCC(=O)Nc3ccccc3N)cccc2C1=O,106.2*,-81.0*,-1.7,/,113.7*,76.5,20.8,7.9
CN(C)C(=O)c1cccc(-c2ccc([C@H]3[C@@H](CO)N4CCCCN(C(=O)C5CCCC5)C[C@@H]34)cc2)c1,102.1*,-4.7,/,/,102.7*,98.2*,-23.2,-25.7
O=C(C1CCOCC1)N1[C@@H]2CNc3ccccc3[C@@H]2[C@@H]1CO,-7.4,-18.5,1.9,/,/,/,/,/
COC(=O)c1ccccc1NC(=O)C(C)NS(=O)(=O)c1ccc(Br)cc1 (configuration not stated),/,/,/,0.4,/,/,/,/
COc1ccc(S(=O)(=O)N(C)C[C@@H]2Oc3ncc(C#Cc4cccc(F)c4)cc3C(=O)N([C@H](C)CO)C[C@@H]2C)cc1,?,-77.1,-3.2,-0.1,106.9*,76.8,30.3,48.2*
C/C=C/c1ccc2c(c1)O[C@@H](CN(C)Cc1ccc(F)cc1)[C@@H](C)CN([C@@H](C)CO)S2(=O)=O,90.6,-43.5,0.1,-1.6,/,/,/,/
CC(C)NC(=O)Nc1ccc2c(c1)C(=O)N([C@H](C)CO)C[C@@H](C)[C@@H](CN(C)C(=O)Nc1ccc(C(F)(F)F)cc1)OCCCC[C@@H](C)O2,105.2*,-73.0,15.5,/,104.0*,91.8,11.9,20.0
Cc1noc(C)c1S(=O)(=O)Nc1ccc2c(c1)C(=O)N([C@@H](C)CO)C[C@@H](C)[C@@H](CN(C)C(=O)Nc1ccc(C(F)(F)F)cc1)OCCCC[C@@H](C)O2,?,-60.4,-0.4,/,95.5*,101.8*,11.8,?
C[C@@H]1CN([C@H](C)CO)S(=O)(=O)c2ccc(-c3ccncc3)cc2O[C@@H]1CN(C)Cc1ccncc1,94.7,-3.9,1.8,/,/,/,/,/
CN(C)c1ccc2c(c1)[C@@H]1C[C@H](CC(=O)N3CCc4ccccc4C3)O[C@H](CO)[C@@H]1O2,87.4,-74.3,23.8,-2.9,/,/,/,/
C[C@H]1CCCCO[C@@H](CN(C)Cc2ccc3c(c2)OCO3)[C@@H](C)CN([C@@H](C)CO)C(=O)c2cc(NC(=O)Nc3cccc4ccccc34)ccc2O1,91.8,?,-2.5,-5.3,/,/,/,/
CC(C)CC#Cc1ccc2c(c1)O[C@@H](CN(C)CC1CCOCC1)[C@H](C)CN([C@@H](C)CO)S2(=O)=O,107.1,-63.3,-2.1,0.2,/,/,/,/
C[C@H](CO)N1C[C@H](C)[C@H](CN(C)S(=O)(=O)c2cccs2)Oc2ncc(C#Cc3cccc(F)c3)cc2C1=O,97.7*,-39.4,-3.4,/,110.1*,68.7,1.5,5.0
COc1ccc2c3c(n(C)c2c1)[C@@H](CO)N(Cc1ccccc1F)CC31CN(C(=O)C2CCC2)C1,/,-23.8,0.3,/,/,/,/,/
O=C(c1ccc(F)cc1)N1CCCCN2[C@@H](CO)[C@H](c3ccc(C#CC4(O)CCCC4)cc3)[C@@H]2C1,62.4,-3.5,1.8,/,/,/,/,/
C[C@H]1CN([C@@H](C)CO)C(=O)c2cccc(NC(=O)c3nc4ccccc4s3)c2O[C@@H]1CN(C)Cc1ccc(C(=O)Nc2ccccc2N)cc1,105.8*,-89.5*,0.0,-0.3,107.3*,92.2,10.9,?
N#C[C@@H]1N[C@@H](CO)[C@H]1c1ccc(C#CC2CCCC2)cc1,?,16.4,0.8,/,70.7,8.0,-25.9,-0.6
C[C@@H]1CCCCO[C@H](CN(C)Cc2ccc(C(=O)O)cc2)[C@H](C)CN([C@H](C)CO)C(=O)c2cc(NC(=O)Nc3ccc(C(F)(F)F)cc3)ccc2O1,45.4,-45.6,0.4,/,/,/,/,/
O=C(C[C@H]1CC[C@H]2[C@@H](COC[C@@H](O)CN2CCC(F)(F)F)O1)NCC1CCCCC1,73.6,3.1,-1.2,/,/,/,/,/
Cc1ccccc1S(=O)(=O)N1CCCCN2[C@H](C1)[C@H](c1ccc(-c3ccccc3)cc1)[C@@H]2CO,107.3*,2.3,/,/,101.8*,74.7,-0.5,47.9*
C[C@@H]1CCCCO[C@@H](CN(C)Cc2ccc(C(F)(F)F)cc2)[C@H](C)CN([C@@H](C)CO)C(=O)c2cc(NC(=O)Nc3ccc(C(F)(F)F)cc3)ccc2O1,?,-64.8,0.0,/,101.8*,116.6*,25.4,-1.5
C[C@H]1CN([C@@H](C)CO)S(=O)(=O)c2ccc(-c3ccncc3)cc2O[C@H]1CN(C)C(=O)c1cccc(F)c1,105.5*,-43.7,6.6,1.2,102.0*!,75.7,4.9,18.9
CCCNC(=O)N(C)C[C@@H]1Oc2cc(C#CC(C)C)ccc2S(=O)(=O)N([C@@H](C)CO)C[C@H]1C,30.4,-35.5,-0.3,/,/,/,/,/
SMILES,T cruzi growth-1,Pf Dd2 growth,KDM4C inh,IDH1 mut inh,T cruzi growth-2,T cruzi growth-3,NIH3T3 tox,3T3 cytotox 2
O=C(NCC(F)(F)F)[C@H]1[C@H](CO)[C@H]2Cn3c(cccc3=O)[C@@H]1N2CC1CC1,57.4,1.7,-0.3,/,/,/,/,/
C[C@H]1CCCCO[C@H](CN(C)C)[C@@H](C)CN([C@@H](C)CO)C(=O)c2cc(NC(=O)Nc3cccc4ccccc34)ccc2O1,28.8,-59.1,1.0,-9.0,/,/,/,/
COc1ccccc1S(=O)(=O)N(C)C[C@H]1Oc2cc(C#CCC3CCCC3)ccc2S(=O)(=O)N([C@H](C)CO)C[C@H]1C,127.3*,-67.1,26.0*,/,87.3,110.3*,9.8,19.6
COc1ccc(S(=O)(=O)N(C)C[C@H]2OCCCC[C@@H](C)Oc3ccc(NS(=O)(=O)c4cccs4)cc3C(=O)N([C@H](C)CO)C[C@H]2C)cc1,109.9*,-71.6,-3.2,/,113.0*,29.0,0.9,-20.4
C[C@H]1CN([C@@H](C)CO)S(=O)(=O)c2ccc(-c3cccc(F)c3)cc2O[C@H]1CN(C)S(=O)(=O)c1ccc(F)cc1,118.3*,-54.4,-0.5,/,99.2*,107.6*,25.9,52.2*
O=C(C[C@H]1C=C[C@@H](NC(=O)C2CC2)[C@@H](CO)O1)Nc1nccs1,121.2*,-17.5,1.0,-0.2,78.5,11.2,-15.3,-1.3

# Screening results deposited in PubChem BioAssay by Broad Institute.
